Converted amounts (≈) assume the structure as drawn.
Columns and labels:
Type in all cases: functional
Cryptococcus neoformans [1] = assay: Antimicrobial activity against Cryptococcus neoformans IM 972751 isolate at 12.5 ug/ml after 48 hrs
Summary of the method: (§1)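 Clinical Cryptococcus isolates kept on Sabouraud-dextrose agar slopes; inoculum 1–5 × 10³ CFU/mL. Quinoline DMSO stocks were diluted in RPMI-1640 to final 100–6.25 µg/mL, with DMSO ≤2%. An equal volume of inoculum was added (200 µL per well). Run in triplicate.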

[2] = system: Trichophyton mentagrophytes; assay: Antifungal activity against Trichophyton mentagrophytes ATCC 9972 after 48 hrs by broth microdilution technique; conditions: ATCC 9972, 48 h
Summary of the method: (§2)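 CLSI broth microdilution: M-27 A2 for yeasts and M-38 A for filamentous fungi. Medium is RPMI-1640 buffered to pH 7.0 with MOPS. Compound is diluted twofold from 250 to 0.98, final DMSO ≤2%. Inoculum is 1–5 × 10³ CFU/mL. Plates are incubated at 35 °C in a moist, dark chamber and read visually at 48 h. MIC100 is the lowest concentration giving total growth inhibition versus drug-free control.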

Cryptococcus neoformans [3] = assay: Antimicrobial activity against Cryptococcus neoformans IM 031706 isolate at 50 ug/ml after 48 hrs
Summary of the method: (§3)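 Percent growth inhibition in 96-well microplates. Compound stocks in DMSO (≤2%) were diluted in RPMI-1640 to final 100–6.25 µg/mL, and 100 µL inoculum was added (final 200 µL). Controls were a growth well (inoculum with matching DMSO, no compound) and a sterility well (no inoculum). Inhibition was calculated against growth and sterility wells.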

Cryptococcus neoformans [4] = assay: Antimicrobial activity against Cryptococcus neoformans IM 983036 isolate at 100 ug/ml after 48 hrs; summary of the method: as §1
Cryptococcus neoformans [5] = assay: Antimicrobial activity against Cryptococcus neoformans IM 00319 isolate at 100 ug/ml after 48 hrs; summary of the method: as §3
Cryptococcus neoformans [6] = assay: Antimicrobial activity against Cryptococcus neoformans IM 031706 isolate at 100 ug/ml after 48 hrs; summary of the method: as §3
Cryptococcus neoformans [7] = assay: Antimicrobial activity against Cryptococcus neoformans IM 972751 isolate at 25 ug/ml after 48 hrs; summary of the method: as §1
Cryptococcus neoformans [8] = assay: Antimicrobial activity against Cryptococcus neoformans IM 031631 isolate at 12.5 ug/ml after 48 hrs; summary of the method: as §3
Cryptococcus neoformans [9] = assay: Antimicrobial activity against Cryptococcus neoformans IM 052470 isolate at 50 ug/ml after 48 hrs; summary of the method: as §3
Cryptococcus neoformans [10] = assay: Antimicrobial activity against Cryptococcus neoformans IM 031706 isolate at 25 ug/ml after 48 hrs; summary of the method: as §3
Cryptococcus neoformans [11] = assay: Antimicrobial activity against Cryptococcus neoformans IM 972724 isolate at 25 ug/ml after 48 hrs; summary of the method: as §1
Cryptococcus neoformans [12] = assay: Antimicrobial activity against Cryptococcus neoformans IM 052470 isolate at 100 ug/ml after 48 hrs; summary of the method: as §3
Cryptococcus neoformans [13] = assay: Antimicrobial activity against Cryptococcus neoformans IM 031631 isolate at 100 ug/ml after 48 hrs; summary of the method: as §3
Cryptococcus neoformans [14] = assay: Antimicrobial activity against Cryptococcus neoformans IM 972724 isolate at 6.25 ug/ml after 48 hrs; summary of the method: as §1
Cryptococcus neoformans [15] = assay: Antimicrobial activity against Cryptococcus neoformans IM 983036 isolate at 50 ug/ml after 48 hrs; summary of the method: as §1
Candida albicans [16] = assay: Antimicrobial activity against Candida albicans ATCC 10231 at 25 ug/ml after 24 hrs; conditions: ATCC 10231, 24 h
Summary of the method: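 Growth-inhibition microplate test. Strains are grown on Sabouraud-chloramphenicol agar for 48 h at 30 °C, and inoculum is added to RPMI-1640 containing compound at a final 100–6.25, with DMSO ≤2%. Each strain has a growth control (same DMSO, no compound) and a sterility control.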

Cryptococcus neoformans [17] = assay: Antimicrobial activity against Cryptococcus neoformans IM 983036 isolate at 25 ug/ml after 48 hrs; summary of the method: as §1
Cryptococcus neoformans [18] = assay: Antimicrobial activity against Cryptococcus neoformans IM 961951 isolate at 50 ug/ml after 48 hrs; summary of the method: as §1
Cryptococcus neoformans [19] = assay: Antimicrobial activity against Cryptococcus neoformans IM 972751 isolate at 100 ug/ml after 48 hrs; summary of the method: as §1
Aspergillus fumigatus = assay: Antifungal activity against Aspergillus fumigatus ATTC 26934 after 48 hrs by broth microdilution technique; summary of the method: as §2
Saccharomyces cerevisiae = assay: Antifungal activity against Saccharomyces cerevisiae ATCC 9763 after 48 hrs by broth microdilution technique; conditions: ATCC 9763, 48 h; summary of the method: as §2
Nannizzia gypsea = assay: Antifungal activity against Microsporum gypseum C115 after 48 hrs by broth microdilution technique; summary of the method: as §2
Cryptococcus neoformans [20] = assay: Antifungal activity against Cryptococcus neoformans ATCC 32264 after 48 hrs by broth microdilution technique; conditions: ATCC 32264, 48 h; summary of the method: as §2
Cryptococcus neoformans [21] = assay: Antimicrobial activity against Cryptococcus neoformans IM 042074 isolate at 100 ug/ml after 48 hrs; summary of the method: as §3
Cryptococcus neoformans [22] = assay: Antimicrobial activity against Cryptococcus neoformans IM 031631 isolate at 50 ug/ml after 48 hrs; summary of the method: as §3
Aspergillus flavus = assay: Antifungal activity against Aspergillus flavus ATCC 9170 after 48 hrs by broth microdilution technique; conditions: ATCC 9170, 48 h; summary of the method: as §2
Cryptococcus neoformans [23] = assay: Antimicrobial activity against Cryptococcus neoformans IM 983040 isolate at 12.5 ug/ml after 48 hrs; summary of the method: as §1
Cryptococcus neoformans [24] = assay: Antimicrobial activity against Cryptococcus neoformans IM 052470 isolate at 12.5 ug/ml after 48 hrs; summary of the method: as §3
Aspergillus niger = assay: Antifungal activity against Aspergillus niger ATCC 9029 after 48 hrs by broth microdilution technique; conditions: ATCC 9029, 48 h; summary of the method: as §2
Cryptococcus neoformans [25] = assay: Antimicrobial activity against Cryptococcus neoformans IM 972724 isolate at 12.5 ug/ml after 48 hrs; summary of the method: as §1
Cryptococcus neoformans [26] = assay: Antimicrobial activity against Cryptococcus neoformans IM 042074 isolate at 25 ug/ml after 48 hrs; summary of the method: as §3
Cryptococcus neoformans [27] = assay: Antimicrobial activity against Cryptococcus neoformans IM 031706 isolate at 12.5 ug/ml after 48 hrs; summary of the method: as §3
Trichophyton rubrum = assay: Antifungal activity against Trichophyton rubrum C110 after 48 hrs by broth microdilution technique; conditions: read-out: MIC; summary of the method: as §2
Cryptococcus neoformans [28] = assay: Antimicrobial activity against Cryptococcus neoformans IM 052470 isolate at 6.25 ug/ml after 48 hrs; summary of the method: as §3
Cryptococcus neoformans [29] = assay: Antimicrobial activity against Cryptococcus neoformans IM 00319 isolate at 12.5 ug/ml after 48 hrs; summary of the method: as §3
Cryptococcus neoformans [30] = assay: Antimicrobial activity against Cryptococcus neoformans IM 972751 isolate at 50 ug/ml after 48 hrs; summary of the method: as §1
Cryptococcus neoformans [31] = assay: Antimicrobial activity against Cryptococcus neoformans ATCC 32264 at 50 ug/ml after 48 hrs; conditions: ATCC 32264, 48 h; summary of the method: as §3
Cryptococcus neoformans [32] = assay: Antimicrobial activity against Cryptococcus neoformans IM 00319 isolate at 25 ug/ml after 48 hrs; summary of the method: as §3
Candida albicans [33] = assay: Antifungal activity against Candida albicans ATCC 10231 after 48 hrs by broth microdilution technique; conditions: ATCC 10231, 48 h; summary of the method: as §2
Cryptococcus neoformans [34] = assay: Antimicrobial activity against Cryptococcus neoformans IM 031706 isolate at 6.25 ug/ml after 48 hrs; summary of the method: as §3
Cryptococcus neoformans [35] = assay: Antimicrobial activity against Cryptococcus neoformans IM 972724 isolate at 50 ug/ml after 48 hrs; summary of the method: as §1
Cryptococcus neoformans [36] = assay: Antimicrobial activity against Cryptococcus neoformans IM 961951 isolate at 12.5 ug/ml after 48 hrs; summary of the method: as §3

`c1ccc2nc(-c3ccncc3)ccc2c1` gave an inhibition at 12.5 µg/mL (Cryptococcus neoformans [1]) of 0%, an MIC [2] of 50 µg/mL (≈ 242 µM) and an inhibition at 50 µg/mL (Cryptococcus neoformans [3]) of 69%. It also gave an inhibition at 100 µg/mL (Cryptococcus neoformans [4]) of 79%, an inhibition at 100 µg/mL (Cryptococcus neoformans [5]) of 92% and an inhibition at 100 µg/mL (Cryptococcus neoformans [6]) of 100%. The inhibition at 25 µg/mL (Cryptococcus neoformans [7]) was 9%, the inhibition at 12.5 µg/mL (Cryptococcus neoformans [8]) was 36% and the inhibition at 50 µg/mL (Cryptococcus neoformans [9]) was 75%. The inhibition at 25 µg/mL (Cryptococcus neoformans [10]) was 57%, the inhibition at 25 µg/mL (Cryptococcus neoformans [11]) was 8% and the inhibition at 100 µg/mL (Cryptococcus neoformans [12]) was 99%. For the same compound, the inhibition at 100 µg/mL (Cryptococcus neoformans [13]) was 100%, the inhibition at 6.25 µg/mL (Cryptococcus neoformans [14]) was 0% and the inhibition at 50 µg/mL (Cryptococcus neoformans [15]) was 69%. It also gave an inhibition at 25 µg/mL (Candida albicans [16]) of 63%, an inhibition at 25 µg/mL (Cryptococcus neoformans [17]) of 45% and an inhibition at 50 µg/mL (Cryptococcus neoformans [18]) of 89%. It also gave an inhibition at 100 µg/mL (Cryptococcus neoformans [19]) of 98%, an MIC (Aspergillus fumigatus) of 50 µg/mL (≈ 242 µM) and an MIC (Saccharomyces cerevisiae) of 50 µg/mL (≈ 242 µM). For the same compound, the MIC (Nannizzia gypsea) was 50 µg/mL (≈ 242 µM), the MIC (Cryptococcus neoformans [20]) was 50 µg/mL (≈ 242 µM) and the inhibition at 100 µg/mL (Cryptococcus neoformans [21]) was 92%. For the same compound, the inhibition at 50 µg/mL (Cryptococcus neoformans [22]) was 75%, the MIC (Aspergillus flavus) was 50 µg/mL (≈ 242 µM) and the inhibition at 12.5 µg/mL (Cryptococcus neoformans [23]) was 0%. The inhibition at 12.5 µg/mL (Cryptococcus neoformans [24]) was 24%, the MIC (Aspergillus niger) was 50 µg/mL (≈ 242 µM) and the inhibition at 12.5 µg/mL (Cryptococcus neoformans [25]) was 0%. It also gave an inhibition at 25 µg/mL (Cryptococcus neoformans [26]) of 87%, an inhibition at 12.5 µg/mL (Cryptococcus neoformans [27]) of 41% and an MIC (Trichophyton rubrum) of 50 µg/mL (≈ 242 µM). The inhibition at 6.25 µg/mL (Cryptococcus neoformans [28]) was 0%, the inhibition at 12.5 µg/mL (Cryptococcus neoformans [29]) was 32% and the inhibition at 50 µg/mL (Cryptococcus neoformans [30]) was 20%. It also gave an inhibition at 50 µg/mL (Cryptococcus neoformans [31]) of 100%, an inhibition at 25 µg/mL (Cryptococcus neoformans [32]) of 52% and an MIC (Candida albicans [33]) of 100 µg/mL (≈ 485 µM). It also gave an inhibition at 6.25 µg/mL (Cryptococcus neoformans [34]) of 21%, an inhibition at 50 µg/mL (Cryptococcus neoformans [35]) of 23% and an inhibition at 12.5 µg/mL (Cryptococcus neoformans [36]) of 34%.

Reference: ChEMBL document CHEMBL1140069, “In vitro antifungal activity of polyfunctionalized 2-(hetero)arylquinolines prepared through imino Diels-Alder reactions” (2008)
